This is an account of results in ChEMBL document CHEMBL4602722, “Structural Studies on the Inhibitory Binding Mode of Aromatic Coumarinic Esters to Human Kallikrein-Related Peptidase 7” (J Med Chem, 2020).

Each structure is given as a SMILES string. Calls of active or inactive are those of the source. The rule behind the calls is not given here.

The target in data set [1] is Kallikrein-7 (Homo sapiens) (UniProt P49862). The data set is described as follows: Covalent binding affinity to of N-terminal SUMO and His6-tagged human KLK7 expressed in Escherichia coli Rosetta (DE3) pLysS assessed as compound binding to His57 of catalytic triad by mass spectrometry.
The target is the same in data set [2]. The data set is described as follows: Inhibition of N-terminal SUMO and His6-tagged human KLK7 assessed as protease activity by measuring fluorogenic peptide substrate NFF-3 cleavage (reference value: >400 pmol/(min.ug).
The nature of data set [3]: Stability in 100% DMSO at -20 degC for several months by ESI-MS and 1H NMR spectroscopy. Type of data set: physicochemical.
Data set [4] has as its target Kallikrein-7 (Homo sapiens) (UniProt P49862). The data set can be described thus: Inhibition of N-terminal SUMO and His6-tagged human KLK7 assessed as reduction in vaspin-N-terminal cleavage using compound pre-treated KLK7 incubated for 60 mins by Coomassie-staining based SDS-PAGE method. An outline of the steps:
(§1)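 KLK7 was pre-treated with 1 mM compound (10 % DMSO, 37 °C, 30 min) and concentrated on a 5 kDa spin column. It was then mixed with vaspin at a 3:1 molar ratio (3.15 μM KLK7, 1.05 μM vaspin) in 50 mM Tris, 150 mM NaCl, pH 8.0 (elsewhere stated as pH 7.5) at room temperature for up to 60 min. Time-point samples were boiled 5 min in reducing SDS buffer, run on 12 % gels and Coomassie-stained.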

Data set [5] shares this target. The data set can be described thus: Inhibition of N-terminal SUMO and His6-tagged human KLK7 expressed in Escherichia coli Rosetta (DE3) pLysS assessed as reduction in covalent KLK7-vaspin complex formation using compound pre-treated KLK7 incubated for 60 mins by Coomassie-staining based SDS-PAGE method. Put shortly:
as §1

Kallikrein-7 (Homo sapiens), sequence (P49862 30-253 limits assumed): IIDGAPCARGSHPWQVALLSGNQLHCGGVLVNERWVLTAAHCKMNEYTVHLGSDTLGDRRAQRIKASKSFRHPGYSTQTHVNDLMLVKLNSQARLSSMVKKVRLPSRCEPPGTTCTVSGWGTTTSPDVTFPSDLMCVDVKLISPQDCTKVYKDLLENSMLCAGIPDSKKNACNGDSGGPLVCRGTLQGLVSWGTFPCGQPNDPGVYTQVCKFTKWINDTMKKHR

As to `O=C(Oc1cccc(Br)c1)c1cc2cc(CCl)ccc2oc1=O`, the outcome in data set [1] was Active. In addition, the Activity in data set [2] was under 0.1 pmol/min/µg. Further, in data set [3], the Stability result is recorded as “Stable”. Also, the inhibition entry in data set [4] is “inactive”. For the same molecule, the inhibition result in data set [5] was “Active”.

As to `O=C(Oc1cccc(I)c1)c1cc2cc(CCl)ccc2oc1=O`, the Activity in data set [2] was under 0.1 pmol/min/µg. The inhibition entry in data set [4] was “inactive”. Also, the inhibition result in data set [5] is “Active”.

Consider `O=C(Oc1cccc(Cl)c1)c1cc2cc(CCl)ccc2oc1=O`, for which, in data set [2], the Activity is under 0.1 pmol/min/µg. The inhibition result in data set [4] is “inactive”. Further, the inhibition result in data set [5] was “Active”.
